Assay outcomes deposited in PubChem BioAssay by Sanford-Burnham Center for Chemical Genomics.
An excerpt weighted towards active compounds, which were near 2.5% of everything screened.
SENP7 block: inhibitors of human SENP7 protease; hit rate 1.5% among 330,000; recombinant SENP7, Z-RLRGG-aminoluciferin luminescence, 40 min; AID 434973; inhibition, % at 5 µM;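 active means inhibition above about 50% at the single test dose, limit read from the data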;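 further: plate controls were DMSO with enzyme for no effect and no enzyme buffer wells for full effect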
Target sequence (Q9BQF6 706-1050 limits assumed): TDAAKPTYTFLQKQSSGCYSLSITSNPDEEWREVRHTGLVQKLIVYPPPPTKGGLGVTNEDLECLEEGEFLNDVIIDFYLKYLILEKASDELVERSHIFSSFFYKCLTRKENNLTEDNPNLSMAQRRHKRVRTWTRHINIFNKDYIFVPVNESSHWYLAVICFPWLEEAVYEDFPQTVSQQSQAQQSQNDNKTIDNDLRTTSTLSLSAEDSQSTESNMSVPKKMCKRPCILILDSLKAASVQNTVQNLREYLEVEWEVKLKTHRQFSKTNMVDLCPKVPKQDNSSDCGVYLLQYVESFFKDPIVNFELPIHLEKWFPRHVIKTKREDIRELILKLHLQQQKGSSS
SENP6 inh: SENP6 protease inhibition; inhibition, % at 10 µM; AID 2599; Q9GZR1; Recombinant SENP6 catalytic domain, aminoluciferin luminescence; hit rate 1.8% among 330,000;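 active means inhibition above about 50% at the single tested dose, limit read from the data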;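 further: plate controls were DMSO wells with enzyme for no effect and DMSO wells lacking enzyme for full effect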
SENP8 block-1: inhibitors of human SENP8 protease; Q96LD8; hit rate 0.64% among 360,000; AID 602440; recombinant SENP8, Nedd8 substrate fluorescence; inhibition, % at 20 µM; in the data active means inhibition mostly above about 40%, no sharp cut-off; inactive means mostly below about 27%
SENP1 FRET inh: blocks the human SENP1 SUMO protease catalytic domain | recombinant SENP1 catalytic domain, CyPet-SUMO1-YPet FRET cleavage | inhibition, % at 10 µM | hit rate 0.21% among 360,000;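 active means inhibition at least 30% at 10 µM, raw YFP signal under a set limit, fluorescence ratio 0.5 to 1.5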;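 further: 0% = enzyme with DMSO and 100% = no enzyme wells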
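Assay system: hSENP1 catalytic domain, recombinant. Amount: SENP1 enzyme, 20 pM final. Schedule: 50 min reaction, RT, dark. Technique: FRET, CFP and YFP emission. Control set: no-enzyme wells low, DMSO-plus-enzyme wells high control.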
SENP8 block-2: blocks the human protease SENP8 | AID 2540 | inhibition, % at 10 µM | hit rate 1.2% among 330,000 | purified SENP8, Z-RLRGG-aminoluciferin cleavage, luminescence; in the data active means inhibition above about 50%
SENP8 conf: confirmation of human SENP8 protease inhibitors. shares compounds with SENP7 block. Recombinant SENP8, Z-RLRGG-aminoluciferin luminescence, 60 min. inhibition, % at 12.5 µM. hit rate 40% among 6,200. AID 488912;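 active means mean inhibition across replicates above about 50%, limit read from the data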
SENP6 confirm: confirmation of human SENP6 protease inhibitors; shares compounds with SENP7 block; recombinant SENP6, Z-RLRGG-aminoluciferin luminescence; inhibition, % at 12.5 µM; hit rate 58% among 6,200
SENP7 confirm: confirmation of human SENP7 protease inhibitors; inhibition, % at 12.5 µM; shares compounds with SENP7 block; hit rate 69% among 6,200; recombinant SENP7, Z-RLRGG-aminoluciferin luminescence, 40 min
Casp3 select: inhibits human caspase-3 in SENP selectivity test; shares compounds with SENP7 block; purified caspase-3, Z-DEVD-aminoluciferin luminescence, 60 min; inhibition, % at 12.5 µM; hit rate 60% among 6,200; AID 488918;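 active means mean inhibition above about 50%, limit read from the data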;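 further: plate controls were enzyme with DMSO for no effect and wells without caspase-3 for full effect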
Target sequence (P42574 28-227 limits assumed): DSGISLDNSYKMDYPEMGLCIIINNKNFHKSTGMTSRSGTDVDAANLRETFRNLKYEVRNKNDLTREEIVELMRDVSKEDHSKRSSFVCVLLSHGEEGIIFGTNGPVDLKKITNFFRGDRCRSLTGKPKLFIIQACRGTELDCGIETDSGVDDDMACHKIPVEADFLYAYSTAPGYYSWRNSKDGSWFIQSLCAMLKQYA
Luc interf: interferes with luciferase luminescence in SENP counter-screen; Pre-incubated SENP8/Z-RLRGG-aminoluciferin, luciferase luminescence interference; hit rate 39% among 6,200; shares compounds with SENP7 block; inhibition, % at 12.5 µM;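 active means mean inhibition above about 50% when retested at one dose, limit read from the data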;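 further: plate controls were DMSO wells with completed reaction for no effect and substrate without enzyme for full effect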
An asterisk follows results filed as active; i = inactive; nt = not tested or not shown.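 How the source made its calls, unless noted: active means mean inhibition above about 50% in the one-dose retest (limit read from the data); inactive means the rest.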

SMILES	SENP7 block	SENP6 inh	SENP8 block-1	SENP1 FRET inh	SENP8 block-2	SENP8 conf	SENP6 confirm	SENP7 confirm	Casp3 select	Luc interf
Cc1nn(CC#N)c(=O)n1-c1ccc(Cl)cc1	3.0	-0.5	5.7	-1.4	8.8	nt	nt	nt	nt	nt
COc1ccc(C=NNC(=O)c2cc(C)oc2C)cc1O	86.3*	78.8*	-0.7	-2.2	79.8*	87.5*	85.1*	96.5*	94.1*	83.4*
Cc1ccc(NC(=O)c2cccc3cccnc23)cc1	27.9	53.7*	16.3	-0.5	29.6	50.2*	44.6	72.2*	31.8	30.1
Cc1[nH]n(-c2ccccc2)c(=O)c1N=Nc1ccc(F)cc1	5.8	-2.5	37.6	2.4	5.8	nt	nt	nt	nt	nt
CCOC(=O)CNC(=O)CSc1nnc(NC(=O)c2ccc3c(c2)OCO3)s1	78.5*	54.5*	-54.5	1.1	53.9*	4.9	6.3	18.7	49.6	3.6
CN(C)c1ccc(/C=N\NC(=O)c2csnn2)cc1	40.1	32.0	-7.7	1.5	13.4	nt	nt	nt	nt	nt
O=C(Nc1ccc(-c2nc3ccccc3s2)c(OC(=O)c2ccccc2)c1)c1ccccc1	64.9*	6.3	16.2	1.5	4.6	5.4	1.7	-6.2	-3.7	-12.4
O=C(COc1ccc2c(c1)CCC2)Nc1ccccn1	98.8*	96.9*	5.9	4.0	95.5*	97.0*	97.5*	101.1*	96.7*	96.1*
Cc1cc2nc(-c3ccccc3)c(Cc3cccc(Cl)c3)n2c(C)c1Br	nt	nt	-26.8	3.8	nt	nt	nt	nt	nt	nt
CC(/C=N/N1CCN(c2ccccc2)CC1)=C\c1ccco1	98.1*	95.7*	16.5	0.8	95.1*	10.5	86.6*	90.6*	71.2*	17.0
COc1ccc(-c2nc(-c3cccnc3)no2)cc1	84.3*	77.2*	-2.0	1.1	67.1*	77.5*	78.0*	96.0*	86.5*	47.9
Cc1cc(-n2nc3ccccc3n2)c(O)c([N+](=O)[O-])c1	-2.4	17.0	25.7	1.8	-10.4	nt	nt	nt	nt	nt
COc1cc2sc3cc(NCC[C@@H]4CCCN4C)ccc3c(=O)c2cc1OC	52.8*	57.0*	i	-26.3	50.2*	9.3	9.1	13.3	30.2	36.9
O=C(c1ccccc1F)N1CCN(c2ccc([N+](=O)[O-])c(NCC3CCCO3)c2)CC1 (centres undefined)	53.8*	2.2	23.7	-0.9	4.3	-12.3	-7.5	-10.1	2.8	-2.4
Cc1ccc(C(=O)Nc2ccc3ccccc3c2)cc1	97.2*	91.4*	8.1	1.7	87.4*	12.9	51.3*	100.6*	89.0*	34.9
Cc1c(C(=O)Nc2nccs2)oc2ccc(F)cc12	28.1	-8.2	-74.9	-0.6	-6.0	nt	nt	nt	nt	nt
Nc1nc2ccc(Cl)cc2cc1C(=O)NCCCN1CCOCC1	nt	nt	-422.3	-85.0	nt	nt	nt	nt	nt	nt
N/C(=N\OC(=O)c1ccc2ccccc2c1)c1ccncc1	67.0*	47.2	-11.5	-0.4	56.2*	70.4*	70.8*	90.5*	76.7*	72.8*
Fc1ccc2nc3[nH]c4ccccc4c3nc2c1	73.7*	73.6*	-211.2	-57.8	47.2	7.8	53.0*	53.3*	61.2*	24.6
Cc1csc(NC(=O)c2cc3c(s2)CCCCC3)n1	97.7*	92.1*	-56.8	-0.4	93.6*	95.6*	96.6*	100.9*	91.8*	88.8*
O=C1CSC2=NCN(c3ccc4c(c3)OCO4)CN12	-3.9	-6.7	18.5	1.5	-6.8	nt	nt	nt	nt	nt
O=C(/C=C/c1ccco1)Nc1ccccc1C(=O)O	82.5*	93.0*	-9.9	-3.8	88.2*	93.3*	93.7*	100.6*	96.9*	93.4*
Cn1cnnc1SCC(=O)c1cc2ccccc2oc1=O	66.7*	-15.4	-31.4	-28.8	3.8	9.9	8.7	3.5	-2.4	-5.9
CC(C)Oc1ccc(F)cc1-c1cc(C(=O)N2CCc3ccccc3C2)[nH]n1	nt	nt	10.3	2.8	nt	nt	nt	nt	nt	nt
Cc1occc1C(=O)Nc1cccc(C(=O)NCc2ccccc2)c1	-8.5	-28.6	4.2	2.0	-5.7	nt	nt	nt	nt	nt
SMILES	SENP7 block	SENP6 inh	SENP8 block-1	SENP1 FRET inh	SENP8 block-2	SENP8 conf	SENP6 confirm	SENP7 confirm	Casp3 select	Luc interf
COc1ccccc1C(=O)NC1CCN(C(=O)Nc2ccc(F)cc2)CC1	-0.8	-3.2	16.6	1.9	-4.2	nt	nt	nt	nt	nt
Brc1ccc(-c2nc(-c3ccncc3)no2)cc1	73.0*	7.3	21.8	0.8	12.7	-9.1	-1.5	19.2	23.4	-0.6
COc1cc(NCCCCCCCN)c2ncccc2c1	95.2*	94.1*	16.9	-9.6	89.5*	69.6*	86.8*	62.7*	97.2*	3.8
O=C(Nc1ccc2nc3ccccc3nc2c1)c1ccccc1	nt	nt	-233.3	-20.6	nt	nt	nt	nt	nt	nt
Cn1c(=O)oc2cc(S(=O)(=O)Nc3ccc(C(=O)O)cc3)ccc21	nt	nt	12.1	5.1	nt	nt	nt	nt	nt	nt
CC(C)n1c(/N=C/c2c[nH]c3ccccc23)nc2ccccc21	8.5	1.4	20.8	-4.7	-9.7	nt	nt	nt	nt	nt
CC(=O)OC[C@]12CC[C@H]3[C@@](C)(CC[C@H]4C(C)(C)CCC[C@]34C)[C@@H]1C[C@H](C1=CC(=O)O[C@@H]1OC(C)=O)O2	11.0	24.1	nt	nt	5.2	nt	nt	nt	nt	nt
COc1cccc(NC(=O)c2ccc(CN3CCOCC3)cc2)c1	39.2	50.3*	7.5	-1.6	11.8	26.6	21.3	57.0*	63.1*	33.6
Cc1cccc(N=Nc2cnc(N)s2)c1	46.5	55.5*	11.9	-1.8	18.1	51.7*	43.6	69.6*	24.4	21.5
COc1ccc2[nH]c(-c3ccc(C)cc3)cc(=O)c2c1	73.3*	81.1*	-476.6	-0.3	76.7*	50.6*	81.2*	94.9*	92.1*	1.9
Cc1cc(C(=O)Nc2ccc(Br)cn2)sc1C	87.2*	84.3*	-2.1	0.4	84.2*	80.8*	86.9*	97.4*	78.5*	64.0*
CCN(CC)C(=O)Cn1cc(C(=O)C(=O)N2CCN(c3ccc([N+](=O)[O-])cc3)CC2)c2ccccc21	2.4	12.3	5.9	-6.6	2.3	nt	nt	nt	nt	nt
COc1cc(OC)cc(C(=O)Nc2cccc(NC(=O)c3ccccc3)c2)c1	-3.9	-7.0	17.5	3.3	-2.8	nt	nt	nt	nt	nt
